# Several values for one entry are separate records, joined by “and”; a condition that tells them apart may be missing. Identical values can stand only once. Marks after values point to notes of the source that are not given here.
# Tests used:
# Caski = assay: Growth of Caski; assay type: cell-based, human; conditions: 72 h
# Outline: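 Cell lines carrying integrated viral genomes were plated in 96-well plates in medium with test compound. Growth was read by ATP luminescence (CellTiter-Glo) for HEK293 and WI38 VA13, and by MTS reduction (A490 after 2 h at 37 °C) for Namalwa, W12 20861, SiHa, Caski and HeLa. K and Imax came from a fit to a modified Hill equation.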
# HPV = assay: Viral DNA levels in the three HPV-infected cell lines; assay type: cell-based; conditions: read-out: K values, viral DNA levels
# W12-20850 cells = assay: Growth of W12-20850 cells, MTS; assay type: cell-based, human
# Outline: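 For the time course, test compound was added at time zero to cells growing in 96-well plates. Growth was followed as rate of MTS reduction over 3 days from day zero, with untreated controls alongside.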
# [1] = Bone marrow toxicity assay, erythroid progenitors; assay type: cell-based; conditions: human, erythroid bone marrow progenitor cells
# [2] = Growth of resting CD4 T cells, CTG; assay type: cell-based; conditions: human
# Outline: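 Primary cells were plated in 96-well plates with serial dilutions of test compound, 3 nM to 100 μM, for 72 h at 37 °C. Read-out was CTG for resting B and CD4 T cells and MTS for PBMC, WI38 and HUVEC. Purity was 90–95% for B cells and 97% for CD4 cells. Activated PBMCs were stimulated with phytohemagglutinin plus IL2.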
# IM9 cells = assay: Growth of IM9 cell line; assay type: cell-based, human
# HFF cells = assay: Growth of uninfected HFF cells; assay type: cell-based, human
# [3] = Growth of uninfected HFF cells; assay type: cell-based, human; conditions: human, HFF cells (fibroblasts)
# B-LCL 5/2/1 = assay: Growth of B-LCL 5/2/1; assay type: cell-based, human
# W12 cells = assay: mRNA measurement by RT-qPCR in W12 cells; assay type: cell-based, human; conditions: W12 cells
# Outline: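 RNA was taken 0, 24 and 48 h after adding test compound; W12 cells were grown in 75 cm² flasks and washed in chilled PBS. 546 Pathway Set genes were run in quadruplicate by RT-qPCR: 10 μl reactions, primers 900 nM, probes 100 nM final. Ct was normalised to GAPDH, with dCt = Ct(control) − Ct(treated) and a two-sided t-test. Fold change was F = 2^dCt where p ≤ 0.05.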
# [4] = 10 nM, 24 h, not significantly different from 1
smiles,measurement,setting,value
"O=C(N[C@@H]1CCCc2c1[nH]c1ccc(Cl)cc21)c1ccccn1 [GSK983, N-[(1R)-6-Chloro-2,3,4,9-tetrahydro-1H-carbazol-1-yl]-2-pyridinecarboxamide]","Imax, Growth, MTS","Caski; Caski, HPV16 integrated",33 ± 1.5%
same,EC50,"Caski; Homo sapiens, Ca-Ski, read-out: K, Growth, MTS",32 ± 6 nM
same,EC50,HPV,2 to 5 nM
same,EC50,"W12-20850 cells; Homo sapiens, W12-20850, 96 h, read-out: K, Growth, MTS",11 ± 2 nM
same,Outcome of growth inhibition over time,"W12-20850 cells; W12, 3 days, rate of MTS reduction",cytostasis
same,"Imax, Growth, MTS","W12-20850 cells; W12-20850, 4 days",60% and 60 ± 7%
same,CC50,[1],> 10000 nM
same,CC50 at 72 h,[2],60000 nM
same,EC50,"IM9 cells; Homo sapiens, IM-9, 72 h, read-out: K, cell line growth",16 ± 2 nM
same,Selectivity index,IM9 cells; IM9 (EBV) vs activated B cell,>620 ± 80
same,Outcome of growth inhibition over time,"IM9 cells; IM9, 3 days, higher concentrations",cell death
same,"K, uninfected host cell growth, MTS","HFF cells; HFF, this experiment (Fig. 2), K ∼ CC50","35,500 nM"
same,"Growth of the uninfected HFF, as measured by MTS",HFF cells; at concentrations below one micromolar,not inhibited
same,CC50 at 72 h,[3],55000 nM
same,Selectivity index,B-LCL 5/2/1; B-LCL 5/2/1 (EBV) vs activated B cell,>700 ± 15
same,"Imax, cell line growth","B-LCL 5/2/1; B-LCL 5/2/1 (EBV), CTG, 72 h",93 ± 1%
same,EC50,"B-LCL 5/2/1; Homo sapiens, 72 h, read-out: K, cell line growth",14 ± 0.3 nM
same,"Expression of IFI6, IFI44 and IRF9",W12 cells,strongly induced
same,"Fold increase due to GSK983, CPT1B mRNA","W12 cells; 10 nM, 24 h",2.2 fold
same,"Fold increase due to GSK983, IFI16 mRNA","W12 cells; 10 nM, 24 h",5.2 fold
same,"Fold increase due to GSK983, IFI44 mRNA","W12 cells; 10 nM, 24 h",2.9 fold
same,"Fold increase due to GSK983, IFIT1 mRNA","W12 cells; 10 nM, 24 h",2.6 fold
same,"Fold increase due to GSK983, ISG15 mRNA","W12 cells; 10 nM, 24 h",2.5 fold
same,"Fold increase due to GSK983, OAS2 mRNA","W12 cells; 10 nM, 24 h",2.1 fold
same,"Fold increase due to GSK983, OASL mRNA","W12 cells; 10 nM, 24 h",1.8 fold
same,"Fold increase due to GSK983, TNFSF10 mRNA","W12 cells; 10 nM, 24 h",3.7 fold
same,"Fold increase due to GSK983, CCL5 mRNA",W12 cells; [4],7.9 ^b fold
same,"Fold increase due to GSK983, COL10A1 mRNA",W12 cells; [4],0.8 ^b fold
same,"Fold increase due to GSK983, CSF2 mRNA",W12 cells; [4],1.5 ^b fold
same,"Fold increase due to GSK983, DCN mRNA",W12 cells; [4],1.5 ^b fold
same,"Fold increase due to GSK983, DMPK mRNA",W12 cells; [4],0.9 ^b fold
same,"Fold increase due to GSK983, ERN2 mRNA",W12 cells; [4],0.7 ^b fold
same,"Fold increase due to GSK983, FMOD mRNA",W12 cells; [4],1.0 ^b fold
same,"Fold increase due to GSK983, IFI6 mRNA",W12 cells; [4],1.1 ^b fold
same,"Fold increase due to GSK983, IL6 mRNA",W12 cells; [4],2.5 ^b fold
same,"Fold increase due to GSK983, IL8 mRNA",W12 cells; [4],1.8 ^b fold
same,"Fold increase due to GSK983, IRF9 mRNA",W12 cells; [4],1.0 ^b fold
same,"Fold increase due to GSK983, LIFR mRNA",W12 cells; [4],2.1 ^b fold
same,"Fold increase due to GSK983, LRP1 mRNA",W12 cells; [4],1.2 ^b fold
same,"Fold increase due to GSK983, NR1H3 mRNA",W12 cells; [4],0.6 ^b fold
same,"Fold increase due to GSK983, OAS1 mRNA",W12 cells; [4],1.1 ^b fold
same,"Fold increase due to GSK983, SNAP25 mRNA",W12 cells; [4],1.2 ^b fold
same,"Fold increase due to GSK983, TLR5 mRNA",W12 cells; [4],1.9 ^b fold
same,"Fold increase due to GSK983, CCL5 mRNA","W12 cells; 10 nM, 48 h",41.5 fold
same,"Fold increase due to GSK983, CEL mRNA","W12 cells; 10 nM, 48 h",14.1 fold
same,"Fold increase due to GSK983, COL10A1 mRNA","W12 cells; 10 nM, 48 h",2.0 fold
same,"Fold increase due to GSK983, CPT1B mRNA","W12 cells; 10 nM, 48 h",2.2 fold
same,"Fold increase due to GSK983, CSF2 mRNA","W12 cells; 10 nM, 48 h",1.7 fold
same,"Fold increase due to GSK983, DCN mRNA","W12 cells; 10 nM, 48 h",2.1 fold
same,"Fold increase due to GSK983, DMPK mRNA","W12 cells; 10 nM, 48 h",2.1 fold
same,"Fold increase due to GSK983, ERN2 mRNA","W12 cells; 10 nM, 48 h",2.6 fold
same,"Fold increase due to GSK983, FMOD mRNA","W12 cells; 10 nM, 48 h",1.5 fold
same,"Fold increase due to GSK983, IFI6 mRNA","W12 cells; 10 nM, 48 h",2.2 fold
same,"Fold increase due to GSK983, IFI16 mRNA","W12 cells; 10 nM, 48 h",1.6 fold
same,"Fold increase due to GSK983, IFI44 mRNA","W12 cells; 10 nM, 48 h",2.7 fold
same,"Fold increase due to GSK983, IFIT1 mRNA","W12 cells; 10 nM, 48 h",2.0 fold
same,"Fold increase due to GSK983, IL6 mRNA","W12 cells; 10 nM, 48 h",1.8 fold
same,"Fold increase due to GSK983, IL8 mRNA","W12 cells; 10 nM, 48 h",1.4 fold
same,"Fold increase due to GSK983, IRF3 mRNA","W12 cells; 10 nM, 48 h",1.3 fold
same,"Fold increase due to GSK983, ISG15 mRNA","W12 cells; 10 nM, 48 h",3.0 fold
same,"Fold increase due to GSK983, LIFR mRNA","W12 cells; 10 nM, 48 h",1.5 fold

# Source: paper PMC7114156 (Antiviral Research, 2009)
